{"data": "Results pooled from the literature", "EP300": "Histone acetyltransferase p300 (EP300, Homo sapiens, UniProt Q09472)", "KMT5A": "N-lysine methyltransferase KMT5A (KMT5A, Homo sapiens, UniProt Q9NQR1)", "ABL1 H396P": "Tyrosine-protein kinase ABL1 (ABL1, Homo sapiens, UniProt P00519, H396P)", "RIOK1": "Serine/threonine-protein kinase RIO1 (RIOK1, Homo sapiens, UniProt Q9BRS2)", "note": "Each line is one published result; the experiments were not run side by side."}
{"SMILES": "NS(=O)(=O)c1ccc(Nc2nc(-c3ccc(F)cc3)c3ccccc3n2)cc1", "target": "EP300", "assay": "binding, competition with immobilised ligand", "conditions": "1 µM", "quantity": "remaining binding", "value": "62%"}
{"SMILES": "Nc1ncnc2c1ncn2[C@@H]1O[C@H](CSCC[C@H](N)C(=O)O)[C@@H](O)[C@H]1O", "target": "Protein arginine N-methyltransferase 6 (PRMT6, Homo sapiens, UniProt Q96LA8)", "assay": "thermal stability, DSF", "conditions": "100 µM", "quantity": "ΔTm", "value": "8.4 °C"}
{"SMILES": "O=C(c1ccc(F)cc1)N(Cc1ccccc1)C1CCCCC1", "target": "Delta-type opioid receptor (OPRD1, Homo sapiens, UniProt P41143)", "assay": "ligand displacement", "conditions": "10 µM", "quantity": "inhibition", "value": "0%"}
{"SMILES": "Cc1cnc(Nc2ccc(OCCN3CCCC3)cc2)nc1Nc1cccc(S(=O)(=O)NC(C)(C)C)c1", "target": "EP300", "assay": "thermal stability, DSF", "conditions": "10 µM", "quantity": "ΔTm", "value": "2.76 °C"}
{"SMILES": "O=c1oc2c(O)c(O)cc3c(=O)oc4c(O)c(O)cc1c4c23", "target": "KMT5A", "assay": "cell-free assay", "conditions": "10 µM", "quantity": "inhibition", "value": "2%"}
{"SMILES": "COc1cc(-c2cc(-c3ccc(N4CCNCC4)cc3)cnc2N)cc(OC)c1OC", "target": "ABL1 H396P", "assay": "enzyme activity, inhibitor", "conditions": "1 µM", "quantity": "inhibition", "value": "96%"}
{"SMILES": "CN(C)C1CCN(CC#Cc2nn(C3CCCC3)c3nc(NCc4ccccc4)ncc23)C1 (stereo not shown)", "target": "Misshapen-like kinase 1 (MINK1, Homo sapiens, UniProt Q8N4C8)", "assay": "enzyme activity, inhibitor, FRET", "conditions": "10 µM", "quantity": "inhibition", "value": "55%"}
{"SMILES": "Cc1cc(NC(=O)c2cccc3cc(-c4cccc5[nH]nc(N)c45)ccc23)ccc1F", "target": "ABL1 H396P", "assay": "enzyme activity, inhibitor", "conditions": "0.1 µM", "quantity": "activity vs control", "value": "97%"}
{"SMILES": "Cc1ccc(C(=O)Nc2ccc(CN3CCN(C)CC3)c(C(F)(F)F)c2)cc1C#Cc1cnc2cccnn12", "target": "RIOK1", "assay": "enzyme activity, inhibitor", "conditions": "23.5 nM", "quantity": "remaining activity", "value": "98%"}
{"SMILES": "Nc1ncnc2occ(-c3ccc(NC(=O)Nc4cc(C(F)(F)F)ccc4F)cc3)c12", "target": "RIOK1", "assay": "cell-free assay, inhibitor", "conditions": "20 µM", "quantity": "remaining signal", "value": "89%"}
{"SMILES": "Oc1cccc(Nc2nc(-c3ccc(F)cc3F)cs2)c1", "target": "Androgen receptor (AR, Homo sapiens, UniProt P10275)", "assay": "cell-free assay", "conditions": "10 µM", "quantity": "inhibition", "value": "26.5%"}
{"SMILES": "CCN(CC)CCNC(=O)c1c(C)[nH]c(/C=C2\\C(=O)Nc3ccc(F)cc32)c1C", "target": "Protein kinase C beta type (PRKCB, Homo sapiens, UniProt P05771)", "assay": "enzyme activity, inhibitor", "conditions": "10 µM", "quantity": "inhibition", "value": "0%"}
{"SMILES": "O=c1c(O)cccc2cc(O)c(O)c(O)c12", "target": "KMT5A", "assay": "cell-free assay", "conditions": "10 µM", "quantity": "inhibition", "value": "7%"}
